According to ChEMBL document CHEMBL1138994, “Probing structure/affinity relationships for the Plasmodium falciparum hexose transporter with glucose derivatives” (Bioorg Med Chem Lett, 2006):
The source made the active and inactive calls. The calls are words filed in the database; no cut-off is given here.

How the values were obtained:
[1] = biological target: T1, Solute carrier family 2, facilitated glucose transporter member 1 (Homo sapiens) (UniProt P11166); experiment: Inhibitory activity against GLUT1
T1 sequence (whole entry): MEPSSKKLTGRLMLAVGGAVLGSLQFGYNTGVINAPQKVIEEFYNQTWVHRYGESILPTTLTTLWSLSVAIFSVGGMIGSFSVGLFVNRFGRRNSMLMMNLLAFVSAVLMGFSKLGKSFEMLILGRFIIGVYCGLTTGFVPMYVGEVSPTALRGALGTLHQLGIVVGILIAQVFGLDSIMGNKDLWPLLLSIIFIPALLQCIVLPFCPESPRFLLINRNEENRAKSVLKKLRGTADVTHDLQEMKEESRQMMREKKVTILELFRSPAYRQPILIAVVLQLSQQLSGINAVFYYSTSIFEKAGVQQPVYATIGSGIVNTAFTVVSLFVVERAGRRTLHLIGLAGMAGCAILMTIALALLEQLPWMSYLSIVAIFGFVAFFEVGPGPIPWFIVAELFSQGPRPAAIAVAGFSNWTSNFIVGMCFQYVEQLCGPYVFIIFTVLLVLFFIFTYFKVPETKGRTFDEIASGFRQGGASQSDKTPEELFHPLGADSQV

Hexose transporter 1 = biological target: T2, Hexose transporter 1 (Plasmodium falciparum, UniProt O97467); experiment: Inhibition of D-glucose uptake mediated by PfHT expressed in Xenopus oocytes; format: functional, cell-based, Oocyte
T2 sequence (O97467 whole entry): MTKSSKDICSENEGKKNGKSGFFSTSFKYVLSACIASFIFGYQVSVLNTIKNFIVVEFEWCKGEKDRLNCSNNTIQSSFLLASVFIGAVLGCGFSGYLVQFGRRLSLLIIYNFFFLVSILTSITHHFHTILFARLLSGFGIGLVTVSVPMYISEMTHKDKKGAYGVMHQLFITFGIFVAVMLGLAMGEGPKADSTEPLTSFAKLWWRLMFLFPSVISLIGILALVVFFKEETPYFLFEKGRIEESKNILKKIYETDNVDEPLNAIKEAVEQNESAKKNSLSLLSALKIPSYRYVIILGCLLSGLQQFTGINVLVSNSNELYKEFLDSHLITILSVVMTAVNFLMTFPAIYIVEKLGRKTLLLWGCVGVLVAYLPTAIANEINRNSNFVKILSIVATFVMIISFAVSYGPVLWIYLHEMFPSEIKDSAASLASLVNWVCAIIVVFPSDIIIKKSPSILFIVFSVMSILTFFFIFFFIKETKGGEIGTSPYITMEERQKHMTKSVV
How it was run: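 Oocyte-expressed PfHT assay; values are means of three experiments with standard error of the mean, or two individual experiments where marked.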

| inhibition [1] | Ki (Hexose transporter 1; read-out: Ki) | Ki (Hexose transporter 1; oocyte) | SMILES |
| --- | --- | --- | --- |
| inactive | > 500 µM | – | COC(=O)CCCCCCC#CCCCCCCCO[C@H]1[C@H](O)[C@@H](CO)OC(O)[C@@H]1O (stereo partly specified) |
| inactive | > 500 µM | – | CCCCCCCC/C=C/CCCCCCO[C@H]1[C@H](O)[C@@H](CO)OC(O)[C@@H]1O (stereo partly specified) |
| inactive | – | Not Active | O=C(NCCCO[C@H]1[C@H](O)[C@@H](CO)OC(O)[C@@H]1O)C(F)(F)C(F)(F)C(F)(F)C(F)(F)C(F)(F)C(F)(F)F (stereo partly specified) |
| inactive | 32 µM | – | CCCCCCCCCO[C@H]1[C@H](O)[C@@H](CO)OC(O)[C@@H]1O (stereo partly specified) |
| inactive | 36 µM | – | C=CCCCCCCCCCCO[C@H]1[C@H](O)[C@@H](CO)OC(O)[C@@H]1O (stereo partly specified) |
| inactive | 53 µM | – | C=CCCCCCCCCCO[C@H]1[C@H](O)[C@@H](CO)OC(O)[C@@H]1O (stereo partly specified) |
| inactive | > 500 µM | – | OC[C@H]1OC(O)[C@H](O)[C@@H](OCCCC(F)(F)C(F)(F)C(F)(F)C(F)(F)C(F)(F)C(F)(F)F)[C@@H]1O (stereo partly specified) |
| inactive | 81 µM | – | CCCCc1ccc(CCCCCO[C@H]2[C@H](O)[C@@H](CO)OC(O)[C@@H]2O)cc1 (stereo partly specified) |
| inactive | > 500 µM | – | CCCCCCCCCCCCCCO[C@H]1[C@H](O)[C@@H](CO)OC(O)[C@@H]1O (stereo partly specified) |
| inactive | – | – | CCCCCCCCCCCCCCCCCCCCO[C@H]1[C@H](O)[C@@H](CO)OC(O)[C@@H]1O (stereo partly specified) |
| inactive | 30 µM | – | CCCCCCCCCCCCO[C@H]1[C@H](O)[C@@H](CO)OC(O)[C@@H]1O (stereo partly specified) |
| inactive | 148 µM | – | OC[C@H]1OC(O)[C@H](O)[C@@H](OCCCCCCCCc2ccccc2)[C@@H]1O (stereo partly specified) |
| inactive | 590 µM | – | C=CCCCCCCCOCCO[C@H]1[C@H](O)[C@@H](CO)OC(O)[C@@H]1O (stereo partly specified) |
| inactive | > 500 µM | – | C=CCOCCO[C@H]1[C@H](O)[C@@H](CO)OC(O)[C@@H]1O (stereo partly specified) |
| inactive | 130 µM | – | OC[C@H]1OC(O)[C@H](O)[C@@H](OCCCCCCCC(F)(F)C(F)(F)C(F)(F)C(F)(F)C(F)(F)C(F)(F)F)[C@@H]1O (stereo partly specified) |
| inactive | – | Not Active | C=CCOCCOCCO[C@H]1[C@H](O)[C@@H](CO)OC(O)[C@@H]1O (stereo partly specified) |
| inactive | > 500 µM | – | CCCCCCCCCCCCCCCCCCO[C@H]1[C@H](O)[C@@H](CO)OC(O)[C@@H]1O (stereo partly specified) |
| inactive | 41 µM | – | C=CCCCCCCCO[C@H]1[C@H](O)[C@@H](CO)OC(O)[C@@H]1O (stereo partly specified) |
| inactive | 23 µM | – | CCCCCCCCCCCO[C@H]1[C@H](O)[C@@H](CO)OC(O)[C@@H]1O (stereo partly specified) |
| inactive | 37 µM | – | C=CCCCCCCCCCCCCCO[C@H]1[C@H](O)[C@@H](CO)OC(O)[C@@H]1O (stereo partly specified) |
| inactive | 64 µM | – | OC[C@H]1OC(O)[C@H](O)[C@@H](OCCCCCc2ccccc2)[C@@H]1O (stereo partly specified) |
| inactive | 49 µM | – | C=CCCCCCCCCO[C@H]1[C@H](O)[C@@H](CO)OC(O)[C@@H]1O (stereo partly specified) |
| inactive | > 500 µM | – | C=CCOCCCCCCCO[C@H]1[C@H](O)[C@@H](CO)OC(O)[C@@H]1O (stereo partly specified) |
| inactive | < 500 µM | – | CCCCCCCO[C@H]1[C@H](O)[C@@H](CO)OC(O)[C@@H]1O (stereo partly specified) |
| inactive | 19 µM | – | CCCCCCCCCCO[C@H]1[C@H](O)[C@@H](CO)OC(O)[C@@H]1O (stereo partly specified) |
| inactive | 30 µM | – | CCCCCCCCO[C@H]1[C@H](O)[C@@H](CO)OC(O)[C@@H]1O (stereo partly specified) |
